Data on 15 molecules can be found in ChEMBL document CHEMBL1138880, “Synthesis of DNA-directed pyrrolidinyl and piperidinyl confined alkylating chloroalkylaminoanthraquinones: potential for development of tumor-selective N-oxides” (J Med Chem, 2006).

Assay [1] concerns A2780. The experiment in a line: Inhibition of A2780 cell growth. The settings on record: Homo sapiens. It is filed as functional, cell-based.
Assay [2] relates to A2780. As to the kind of experiment: Inhibition of Doxorubicin-resistant A2780 cell growth. The settings on record: Homo sapiens. It is filed as functional, cell-based.
For assay [3], the system named is A2780. As to the kind of experiment: Inhibition of cisplatin-resistant A2780 cell growth. In kind it is functional, cell-based. The settings on record: Homo sapiens.
The test system of assay [4] is A2780. The experiment in a line: Resistance factor, IC50 for A2780 AD cells/ IC50 for A2780 cells. It is filed as functional, Homo sapiens.
Assay [5] relates to A2780. As to the kind of experiment: Resistance factor, IC50 for A2780/cp70 cells/ IC50 for A2780 cells. In kind it is functional, Homo sapiens.
Assay [6] has as its system Nucleic Acid. The experiment in a line: Alkylation of DNA at 10 uM after 24 hrs by Taq polymerase stop assay. It is filed as nucleic-acid assay. In a few lines:
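Linearised pBR322 was treated with drug for 24 h; the screening range was 1 nM-10 µM. Treated DNA was extended with labelled SRM primer and Taq polymerase over 30 cycles (95 °C 1 min, 58 °C 1 min, 74 °C). Products were run on a denaturing gel in TBE at 55 °C with mechlorethamine and untreated DNA, then autoradiographed to map guanine alkylation sites.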

In assay [7] the test system is Nucleic Acid. As to the kind of experiment: Ability to interstand cross-link DNA upto 100 uM by agarose gel cross-link assay. It is filed as nucleic-acid assay. In a few lines: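 Agarose gel interstrand cross-link assay on linearised, 5′-end 32P-labelled pBR322 in TEOA buffer at 37 °C. Drug was tested across concentrations up to 100 µM and times up to 24 h. DNA was strand-separated at 95 °C, then run on 0.8% agarose and autoradiographed.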

For assay [8], the system named is Panel NCI-60 (60 carcinoma cell lines). The experiment in a line: Cytotoxicity against NCI60 cell line. In kind it is functional. The settings on record: Homo sapiens.
Assay [9] relates to Nucleic Acid. The experiment in a line: Induction of DNA unwinding by agarose gel based supercoiled plasmid pBR322 DNA mobility assay. It is filed as nucleic-acid assay. In a few lines: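 Circular supercoiled pBR322 (250 ng) with compound in reaction buffer (Tris-HCl pH 7.9, NaCl, KCl, MgCl2, EDTA, BSA, ATP), 30 °C for 15 min; stopped, run on 0.8% agarose in 1× TAE at 100 V for 3 h, EtBr-stained 30 min, visualized under UV.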

Assay [10] concerns Nucleic Acid. The experiment in a line: Ability to interstand cross-link DNA by agarose gel cross-link assay. In kind it is nucleic-acid assay. In a few lines: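 Linearised, 5′-end 32P-labelled pBR322 DNA (~100 ng) incubated with drug (0.01-10 µM final) in TEOA buffer at 37 °C for 1 h, then stopped. DNA was precipitated, heat-denatured in strand separation buffer (95 °C, 2 min), run on 0.8% agarose at 40 V overnight and autoradiographed. Cross-linked DNA was quantified by densitometry as the mean of three replicates.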

Activity calls are given as the source filed them. No cut-off for these calls is given here.

For `COc1cccc2c1C(=O)c1c(O)c3c(c(O)c1C2=O)C[C@@](O)(C(=O)CO)C[C@@H]3O[C@H]1C[C@H](N)[C@H](O)[C@H](C)O1` [DOXORUBICIN], the 50% inhibitory concentration (IC50) – broadly, the midpoint of a concentration-inhibition curve – in the assay on A2780 [1] worked out at 7.5 nM; with A2780 [2], 61 nM; with A2780 [3], 3 nM. In addition, the “Ratio IC50” value in the assay on A2780 [4] stood at 8.1; in the assay with A2780 [5], 0.4.
For the molecule `O=C1c2c(O)ccc(O)c2C(=O)c2c(NCCN3CCCC(CCl)C3)ccc(NCCN3CCCC(CCl)C3)c21` (stereo not drawn), the IC50 in the assay with A2780 [1], in the assay on A2780 [2] and with A2780 [3] was more than 1000 nM in each case. Further, the result with Nucleic Acid [6] and in the assay with Nucleic Acid [7] was inactive.
Regarding `CN(C)CCNc1ccc(NCCN2CCCC2CCl)c2c1C(=O)c1c(O)ccc(O)c1C2=O` (stereo not drawn), the IC50 in the assay with A2780 [1] came to 29 nM; with A2780 [2], 292 nM; in the assay on A2780 [3], 79 nM. Also, the “Ratio IC50” value with A2780 [4] was determined as 10.1; in the assay with A2780 [5] it was 2.7. For the same molecule, the GI50 (usually the concentration at which growth is held to half of that of the control) in assay [8] turned out to be 96 nM.
`O=C1c2c(O)ccc(O)c2C(=O)c2c(NCCN3CCCCC3)ccc(NCCN3CCCCC3)c21`: the IC50 in the assay on A2780 [1], in the assay with A2780 [2] and with A2780 [3] was more than 1000 nM each time.
Turning to `O=C1c2c(O)ccc(O)c2C(=O)c2c(NCCN3CCCC(CO)C3)ccc(NCCN3CCCC(CO)C3)c21` (stereo not drawn), the IC50 with A2780 [1] was 70 nM; in the assay with A2780 [2], more than 1000 nM; with A2780 [3], 70 nM. In addition, the “Ratio IC50” value in the assay with A2780 [5] turned out to be 1.
As for `O=C1c2ccccc2C(=O)c2c(NCCN3CCCC3CO)cccc21` (stereo not drawn), the IC50 with A2780 [1], with A2780 [2] and with A2780 [3] was more than 1000 nM in each case.
As for `O=C1c2ccccc2C(=O)c2c(NCCN3CCCC3CCl)cccc21` (stereo not drawn), the half-maximal inhibitory concentration (IC50) with A2780 [1], with A2780 [2] and with A2780 [3] was more than 1000 nM each time.
On to `O=C1c2c(O)ccc(O)c2C(=O)c2c(NCC[N+]3([O-])CCCCC3CCl)ccc(NCC[N+]3([O-])CCCCC3CCl)c21` (stereo not drawn), for which the IC50 with A2780 [1], in the assay with A2780 [2] and in the assay on A2780 [3] was more than 1000 nM in each case. Also, in the assay with Nucleic Acid [9], the result was inactive.
For `O=C1c2c(O)ccc(O)c2C(=O)c2c(NCCN3CCCCC3CO)ccc(NCCN3CCCCC3CO)c21` (stereo not drawn), the 50% inhibitory concentration (IC50) in the assay on A2780 [1] was 740 nM; with A2780 [2] it was more than 1000 nM; in the assay with A2780 [3], more than 590 nM. Also, the “Ratio IC50” value in the assay with A2780 [5] is listed as 0.9.
With `CN(C)CCNc1ccc(NCCN2CCC(Cl)C2)c2c1C(=O)c1c(O)ccc(O)c1C2=O` (stereo not drawn), the half-inhibitory concentration (IC50) with A2780 [1] was found to be 68 nM; with A2780 [2] it was 342 nM; with A2780 [3], 96 nM. The “Ratio IC50” value is reported as 5 in the assay on A2780 [4] and 1.4 in the assay with A2780 [5].
Consider `CN(C)CCNc1ccc(NCCN2CCC(Cl)CC2)c2c1C(=O)c1c(O)ccc(O)c1C2=O`, for which the half-maximal inhibitory concentration (IC50) in the assay with A2780 [1] is 576 nM; with A2780 [2], 426 nM; in the assay on A2780 [3] it was 535 nM. The “Ratio IC50” value with A2780 [4] is 0.7; in the assay with A2780 [5], 0.9. Also, the result in the assay on Nucleic Acid [6] was inactive.
Take `CN(C)CCNc1ccc(NCCN2C(CCl)CCCC2CCl)c2c1C(=O)c1c(O)ccc(O)c1C2=O` (stereo not drawn): the IC50 turned out to be 24 nM with A2780 [1], 106 nM in the assay on A2780 [2] and 357 nM with A2780 [3]. Also, the “Ratio IC50” value with A2780 [4] worked out at 4.4; in the assay on A2780 [5], 14.9.
With `CN(C)CCNc1ccc(NCCN2CCCC(Cl)C2)c2c1C(=O)c1c(O)ccc(O)c1C2=O` (stereo not drawn), the results for the 50% inhibitory concentration (IC50) in the assay on A2780 [1], in the assay on A2780 [2] and in the assay on A2780 [3] were 9 nM, 75 nM and 63 nM, respectively. Also, the “Ratio IC50” value in the assay with A2780 [4] worked out at 8.3; in the assay on A2780 [5] it was 7. Besides, the GI50 in [8] was 182 nM.
With `CN(C)CCNc1ccc(NCCN2CCCCC2CCl)c2c1C(=O)c1c(O)ccc(O)c1C2=O` (stereo not drawn), the IC50 in the assay on A2780 [1] was found to be 40 nM; with A2780 [2] it was 91 nM; in the assay on A2780 [3] it was 69 nM. Besides, the “Ratio IC50” value in the assay on A2780 [4] was determined as 2.3; with A2780 [5], 1.7.
Regarding `O=C1c2c(O)ccc(O)c2C(=O)c2c(NCCN3CCCCC3CCl)ccc(NCCN3CCCCC3CCl)c21` (stereo not drawn), the figures for the IC50 with A2780 [1], in the assay with A2780 [2] and in the assay on A2780 [3] were 178 nM, more than 1000 nM and more than 1000 nM, respectively. The Activity entry in the assay with Nucleic Acid [10] was “Time-dependent effect”.
